According to ChEMBL document CHEMBL1773058, “Synthesis of 4β-carbamoyl epipodophyllotoxins as potential antitumour agents” (2011):
The source made the active and inactive calls. No cut-off for these calls is given here.

How the values were obtained:
ZR-75-1 = experiment: Growth inhibition of human ZR-75-1 cells after 48 hrs by sulforhodamine B assay; format: functional; settings: ZR-75-1, 48 h
Method in brief: (§1)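 Cells grown in RPMI-1640 (2 mM glutamine, pH 7.4, 10% FCS, penicillin/streptomycin) at 37 °C, 5% CO2. Subconfluent cells trypsinised, used at >97% viability (trypan blue), plated and grown 24 h, then exposed to test materials 48 h in triplicate. Fixed with TCA at 4 °C for 1 h, stained 30 min with 0.4% SRB in 1% acetic acid, dye solubilised in 10 mM Tris pH 10.4, OD read at 540 nm. GI50 reported.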

MCF7 = experiment: Growth inhibition of human MCF7 cells after 48 hrs by sulforhodamine B assay; format: functional; settings: MCF7, 48 h; method in brief: as §1
KB = experiment: Growth inhibition of human KB cells after 48 hrs by sulforhodamine B assay; format: functional; method in brief: as §1
[1] = Growth inhibition of human Gurav cells after 48 hrs by sulforhodamine B assay; format: functional; method in brief: as §1
[2] = Growth inhibition of human DWD cells after 48 hrs by sulforhodamine B assay; format: functional; method in brief: as §1
COLO 205 = experiment: Growth inhibition of human COLO205 cells after 48 hrs by sulforhodamine B assay; format: functional; settings: COLO 205, 48 h; method in brief: as §1
A549 = experiment: Growth inhibition of human A549 cells after 48 hrs by sulforhodamine B assay; format: functional; settings: A549, 48 h; method in brief: as §1
HOP-62 = experiment: Growth inhibition of human HOP62 cells after 48 hrs by sulforhodamine B assay; format: functional; settings: HOP-62, 48 h; method in brief: as §1
PC-3 = experiment: Growth inhibition of human PC3 cells after 48 hrs by sulforhodamine B assay; format: functional; settings: PC-3, 48 h; method in brief: as §1
SiHa = experiment: Growth inhibition of human SiHa cells after 48 hrs by sulforhodamine B assay; format: functional; method in brief: as §1
A2780 = experiment: Growth inhibition of human A2780 cells after 48 hrs by sulforhodamine B assay; format: functional; settings: A2780, 48 h; method in brief: as §1
[3] = target: DNA topoisomerase 2-alpha (Homo sapiens) (UniProt P11388); experiment: Inhibition of topoisomerase 2 assessed as inhibition of relaxation of supercoiled pBR322 plasmid DNA at 10 uM to 1 mM by ethidium bromide staining
Chain of DNA topoisomerase 2-alpha (Homo sapiens) (P11388 whole entry): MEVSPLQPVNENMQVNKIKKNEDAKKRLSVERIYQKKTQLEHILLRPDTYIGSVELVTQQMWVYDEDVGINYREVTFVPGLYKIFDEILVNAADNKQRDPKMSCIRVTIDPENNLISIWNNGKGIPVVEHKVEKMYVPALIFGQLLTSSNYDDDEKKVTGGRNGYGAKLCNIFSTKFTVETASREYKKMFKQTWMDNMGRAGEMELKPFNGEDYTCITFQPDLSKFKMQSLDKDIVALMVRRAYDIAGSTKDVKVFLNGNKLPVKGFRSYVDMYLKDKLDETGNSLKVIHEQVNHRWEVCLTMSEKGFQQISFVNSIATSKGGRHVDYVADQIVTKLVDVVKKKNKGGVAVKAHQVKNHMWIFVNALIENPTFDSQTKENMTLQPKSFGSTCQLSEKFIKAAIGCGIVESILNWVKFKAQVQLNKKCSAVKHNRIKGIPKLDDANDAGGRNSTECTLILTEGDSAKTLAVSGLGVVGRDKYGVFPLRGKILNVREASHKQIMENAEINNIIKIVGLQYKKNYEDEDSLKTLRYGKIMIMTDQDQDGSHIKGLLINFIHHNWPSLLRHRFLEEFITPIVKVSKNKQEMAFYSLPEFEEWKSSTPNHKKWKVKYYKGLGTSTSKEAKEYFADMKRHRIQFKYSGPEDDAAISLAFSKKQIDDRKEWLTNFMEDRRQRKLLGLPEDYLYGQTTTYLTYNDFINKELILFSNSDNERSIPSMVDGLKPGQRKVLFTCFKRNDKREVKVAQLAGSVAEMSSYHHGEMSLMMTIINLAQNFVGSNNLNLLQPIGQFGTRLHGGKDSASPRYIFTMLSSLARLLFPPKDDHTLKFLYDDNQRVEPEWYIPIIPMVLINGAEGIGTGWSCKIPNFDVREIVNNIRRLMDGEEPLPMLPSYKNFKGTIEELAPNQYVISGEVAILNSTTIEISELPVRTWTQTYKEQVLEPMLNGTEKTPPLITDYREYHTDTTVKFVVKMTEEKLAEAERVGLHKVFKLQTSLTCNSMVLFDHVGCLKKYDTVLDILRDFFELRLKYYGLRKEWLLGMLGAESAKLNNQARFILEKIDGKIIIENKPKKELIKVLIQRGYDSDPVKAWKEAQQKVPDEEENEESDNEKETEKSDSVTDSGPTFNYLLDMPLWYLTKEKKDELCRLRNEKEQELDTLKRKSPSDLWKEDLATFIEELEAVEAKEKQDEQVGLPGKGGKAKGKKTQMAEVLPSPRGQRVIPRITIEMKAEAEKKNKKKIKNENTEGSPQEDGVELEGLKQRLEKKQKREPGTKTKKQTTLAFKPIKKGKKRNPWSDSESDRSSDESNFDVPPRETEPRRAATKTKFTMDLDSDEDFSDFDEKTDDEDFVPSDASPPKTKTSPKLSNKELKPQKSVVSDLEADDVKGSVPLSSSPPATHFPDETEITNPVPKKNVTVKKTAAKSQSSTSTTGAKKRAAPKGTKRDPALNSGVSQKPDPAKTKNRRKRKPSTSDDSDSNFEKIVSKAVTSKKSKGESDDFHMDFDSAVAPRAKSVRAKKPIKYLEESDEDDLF
Method in brief: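 Topo II relaxation reaction stopped with 10% SDS, then proteinase K treatment and extraction with chloroform/isoamyl alcohol (24:1). Products resolved on 1% agarose gel in TAE (40 mM Tris-acetate pH 8.0, 1 mM EDTA) and stained with 0.5 µg/ml ethidium bromide.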

SMILES	GI50 (ZR-75-1) [nM]	GI50 (MCF7) [nM]	GI50 (KB) [nM]	GI50 [1] [nM]	GI50 [2] [nM]	GI50 (COLO 205) [nM]	GI50 (A549) [nM]	GI50 (HOP-62) [nM]	GI50 (PC-3) [nM]	GI50 (SiHa) [nM]	GI50 (A2780) [nM]	inhibition [3]
COc1cc([C@@H]2c3cc4c(cc3[C@@H](OC(=O)NCC3CC3)[C@H]3COC(=O)[C@H]23)OCO4)cc(OC)c1OC	190	2300	2400	180	2000	2500	< 100	2500	2300	2300	2000	–
CCCNC(=O)O[C@@H]1c2cc3c(cc2[C@@H](c2cc(OC)c(OC)c(OC)c2)[C@H]2C(=O)OC[C@@H]21)OCO3	190	2000	2100	170	2000	2700	< 100	160	170	1200	190	–
COc1cc([C@@H]2c3cc4c(cc3[C@@H](OC(=O)N(C)C)[C@H]3COC(=O)[C@H]23)OCO4)cc(OC)c1OC	120	160	180	170	< 100	2100	< 100	130	150	2100	180	–
COc1cc([C@@H]2c3cc4c(cc3[C@@H](OC(=O)NCCN(C)C)[C@H]3COC(=O)[C@H]23)OCO4)cc(OC)c1OC	< 100	110	160	150	< 100	2100	< 100	120	150	2100	120	–
COc1cc([C@@H]2c3cc4c(cc3[C@@H](OC(=O)NCc3ccc(C(F)(F)F)cc3)[C@H]3COC(=O)[C@H]23)OCO4)cc(OC)c1OC	160	180	180	190	2000	150	< 100	2300	2100	2000	180	–
C#CCNC(=O)O[C@@H]1c2cc3c(cc2[C@@H](c2cc(OC)c(OC)c(OC)c2)[C@H]2C(=O)OC[C@@H]21)OCO3	140	190	170	140	< 100	2700	< 100	140	160	1900	160	–
COc1cc([C@@H]2c3cc4c(cc3[C@@H](OC(=O)N3CCOCC3)[C@H]3COC(=O)[C@H]23)OCO4)cc(OC)c1OC	140	160	120	140	< 100	2700	< 100	130	160	1400	130	Active
COc1cc([C@@H]2c3cc4c(cc3[C@@H](OC(=O)NCCc3c[nH]c5ccccc35)[C@H]3COC(=O)[C@H]23)OCO4)cc(OC)c1OC	130	160	180	120	< 100	120	< 100	2100	160	1800	110	Active
O=c1[nH]cc(F)c(=O)[nH]1 [FLUOROURACIL]	2300	2800	5200	3100	6100	2800	2400	4100	12000	6300	3500	–
COCCNC(=O)O[C@@H]1c2cc3c(cc2[C@@H](c2cc(OC)c(OC)c(OC)c2)[C@H]2C(=O)OC[C@@H]21)OCO3	< 100	150	150	140	< 100	2200	< 100	120	160	2400	150	–
COc1cc([C@@H]2c3cc4c(cc3[C@@H](O[C@@H]3O[C@@H]5CO[C@@H](C)O[C@H]5[C@H](O)[C@H]3O)[C@H]3COC(=O)[C@H]23)OCO4)cc(OC)c1O [ETOPOSIDE]	200	2100	300	500	600	130	3080	800	2600	3100	1300	–
COc1cc([C@@H]2c3cc4c(cc3[C@@H](OC(=O)NC(C)C)[C@H]3COC(=O)[C@H]23)OCO4)cc(OC)c1OC	150	190	180	160	< 100	2700	< 100	2100	190	190	140	–
